From ChEMBL document CHEMBL4411280, “Synthesis, structure activity relationship and in vitro anti-influenza virus activity of novel polyphenol-pentacyclic triterpene conjugates” (Eur J Med Chem, 2019) come the findings set out here.

Molecules are shown by their SMILES.

The data set relates to MDCK. Description: Cytotoxicity against MDCK cells at 50 uM after 40 hrs by CellTiter-Glo assay. It is filed as cell-based, Canis lupus familiaris. The note with it: dog. The procedure, abridged:
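Single-concentration toxicity screen at 50 μM final on MDCK cells for 40 h, read by CellTiter-Glo. 0.5% DMSO final as negative control. Triplicate experiments, standard deviations shown.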
In general terms: In ATP-based viability assays light output follows the ATP content of the culture.

`CC1(C)CC[C@]2(C(=O)NCCNC(=O)c3ccc(OCc4ccccc4)cc3)CC[C@]3(C)C(=CC[C@@H]4[C@@]5(C)CC[C@H](O)C(C)(C)[C@@H]5CC[C@]43C)[C@@H]2C1`: the Activity entry is given as “Non-Toxic”.
To `C[C@H]1[C@H](C)CC[C@]2(C(=O)NCCNC(=O)c3cc(O)cc(O)c3)CC[C@]3(C)C(=CC[C@@H]4[C@@]5(C)CC[C@H](O)C(C)(C)[C@@H]5CC[C@]43C)[C@H]12` belongs “Toxic”.
To `CC1(C)CC[C@]2(C(=O)NCCNC(=O)c3ccc(O)cc3O)CC[C@]3(C)C(=CC[C@@H]4[C@@]5(C)CC[C@H](O)C(C)(C)[C@@H]5CC[C@]43C)[C@@H]2C1` belongs “Toxic”.
As to `C=C(C)[C@@H]1CC[C@]2(C(=O)NCCNC(=O)c3ccc(O)cc3O)CC[C@]3(C)[C@H](CC[C@@H]4[C@@]5(C)CC[C@H](O)C(C)(C)[C@@H]5CC[C@]43C)[C@@H]12`, the Activity entry is reported as “Toxic”.
The same measure for `CC1(C)CC[C@]2(C(=O)NCCNC(=O)/C=C/c3ccccc3)CC[C@]3(C)C(=CC[C@@H]4[C@@]5(C)CC[C@H](O)C(C)(C)[C@@H]5CC[C@]43C)[C@@H]2C1`: “Toxic”.
The same measure for `CC1(C)CC[C@]2(C(=O)NCCNC(=O)c3ccc(OCc4ccccc4)cc3)[C@H](O)C[C@]3(C)C(=CC[C@@H]4[C@@]5(C)CC[C@H](O)C(C)(C)[C@@H]5CC[C@]43C)[C@@H]2C1`: “Non-Toxic”; for `CC1(C)CC[C@]2(C(=O)NCCNC(=O)c3cc(OCc4ccccc4)cc(OCc4ccccc4)c3)[C@H](O)C[C@]3(C)C(=CC[C@@H]4[C@@]5(C)CC[C@H](O)C(C)(C)[C@@H]5CC[C@]43C)[C@@H]2C1`: “Non-Toxic”.
For the molecule `CC1(C)CC[C@]2(C(=O)NCCNC(=O)/C=C/c3ccccc3)[C@H](O)C[C@]3(C)C(=CC[C@@H]4[C@@]5(C)CC[C@H](O)C(C)(C)[C@@H]5CC[C@]43C)[C@@H]2C1`, the Activity result is “Toxic”.
Regarding `CC1(C)CC[C@]2(C(=O)NCCNC(=O)c3ccc(O)cc3O)[C@H](O)C[C@]3(C)C(=CC[C@@H]4[C@@]5(C)CC[C@H](O)C(C)(C)[C@@H]5CC[C@]43C)[C@@H]2C1`, the Activity entry is recorded as “Toxic”.
The same measure for `CC1(C)CC[C@]2(C(=O)NCCNC(=O)c3cc(O)cc(O)c3)[C@H](O)C[C@]3(C)C(=CC[C@@H]4[C@@]5(C)CC[C@H](O)C(C)(C)[C@@H]5CC[C@]43C)[C@@H]2C1`: “Toxic”; for `CC1(C)CC[C@]2(C(=O)NCCNC(=O)c3cc(OCc4ccccc4)cc(OCc4ccccc4)c3)CC[C@]3(C)C(=CC[C@@H]4[C@@]5(C)CC[C@H](O)C(C)(C)[C@@H]5CC[C@]43C)[C@@H]2C1`: “Non-Toxic”.
To `C=C(C)[C@@H]1CC[C@]2(C(=O)NCCNC(=O)c3cc(OCc4ccccc4)c(OCc4ccccc4)c(OCc4ccccc4)c3)CC[C@]3(C)[C@H](CC[C@@H]4[C@@]5(C)CC[C@H](O)C(C)(C)[C@@H]5CC[C@]43C)[C@@H]12` belongs “Non-Toxic”.
The same measure for `C=C(C)[C@@H]1CC[C@]2(C(=O)NCCNC(=O)/C=C/c3ccccc3)CC[C@]3(C)[C@H](CC[C@@H]4[C@@]5(C)CC[C@H](O)C(C)(C)[C@@H]5CC[C@]43C)[C@@H]12`: “Non-Toxic”; for `C[C@H]1[C@H](C)CC[C@]2(C(=O)NCCNC(=O)c3ccc(O)cc3)CC[C@]3(C)C(=CC[C@@H]4[C@@]5(C)CC[C@H](O)C(C)(C)[C@@H]5CC[C@]43C)[C@H]12`: “Toxic”; for `CC1(C)CC[C@]2(C(=O)NCCNC(=O)c3ccc(O)cc3)[C@H](O)C[C@]3(C)C(=CC[C@@H]4[C@@]5(C)CC[C@H](O)C(C)(C)[C@@H]5CC[C@]43C)[C@@H]2C1`: “Toxic”.
For `C=C(C)[C@@H]1CC[C@]2(C(=O)NCCNC(=O)c3cc(O)cc(O)c3)CC[C@]3(C)[C@H](CC[C@@H]4[C@@]5(C)CC[C@H](O)C(C)(C)[C@@H]5CC[C@]43C)[C@@H]12`, the Activity entry was “Toxic”.
`C[C@H]1[C@H](C)CC[C@]2(C(=O)NCCNC(=O)c3ccc(OCc4ccccc4)cc3)CC[C@]3(C)C(=CC[C@@H]4[C@@]5(C)CC[C@H](O)C(C)(C)[C@@H]5CC[C@]43C)[C@H]12`: the Activity entry was “Non-Toxic”.
As to `CC1(C)CC[C@]2(C(=O)NCCNC(=O)/C=C/c3ccc(O)cc3)CC[C@]3(C)C(=CC[C@@H]4[C@@]5(C)CC[C@H](O)C(C)(C)[C@@H]5CC[C@]43C)[C@@H]2C1`, the Activity result is listed as “Non-Toxic”.
In the case of `C[C@H]1[C@H](C)CC[C@]2(C(=O)NCCNC(=O)c3cc(O)c(O)c(O)c3)CC[C@]3(C)C(=CC[C@@H]4[C@@]5(C)CC[C@H](O)C(C)(C)[C@@H]5CC[C@]43C)[C@H]12`, the Activity result is “Toxic”.
The same measure for `C[C@H]1[C@H](C)CC[C@]2(C(=O)NCCNC(=O)c3cc(OCc4ccccc4)cc(OCc4ccccc4)c3)CC[C@]3(C)C(=CC[C@@H]4[C@@]5(C)CC[C@H](O)C(C)(C)[C@@H]5CC[C@]43C)[C@H]12`: “Non-Toxic”; for `CC1(C)CC[C@]2(C(=O)NCCNC(=O)/C=C/c3ccc(O)cc3)[C@H](O)C[C@]3(C)C(=CC[C@@H]4[C@@]5(C)CC[C@H](O)C(C)(C)[C@@H]5CC[C@]43C)[C@@H]2C1`: “Non-Toxic”; for `C=C(C)[C@@H]1CC[C@]2(C(=O)NCCNC(=O)c3ccc(OCc4ccccc4)cc3)CC[C@]3(C)[C@H](CC[C@@H]4[C@@]5(C)CC[C@H](O)C(C)(C)[C@@H]5CC[C@]43C)[C@@H]12`: “Non-Toxic”.
As to `CC1(C)CC[C@]2(C(=O)NCCNC(=O)c3cc(O)cc(O)c3)CC[C@]3(C)C(=CC[C@@H]4[C@@]5(C)CC[C@H](O)C(C)(C)[C@@H]5CC[C@]43C)[C@@H]2C1`, the Activity entry is on record as “Toxic”.
The same measure for `CC1(C)CC[C@]2(C(=O)NCCNC(=O)c3cc(O)c(O)c(O)c3)[C@H](O)C[C@]3(C)C(=CC[C@@H]4[C@@]5(C)CC[C@H](O)C(C)(C)[C@@H]5CC[C@]43C)[C@@H]2C1`: “Toxic”; for `C=C(C)[C@@H]1CC[C@]2(C(=O)NCCNC(=O)c3ccc(O)cc3)CC[C@]3(C)[C@H](CC[C@@H]4[C@@]5(C)CC[C@H](O)C(C)(C)[C@@H]5CC[C@]43C)[C@@H]12`: “Toxic”; for `C=C(C)[C@@H]1CC[C@]2(C(=O)NCCNC(=O)c3cc(OCc4ccccc4)cc(OCc4ccccc4)c3)CC[C@]3(C)[C@H](CC[C@@H]4[C@@]5(C)CC[C@H](O)C(C)(C)[C@@H]5CC[C@]43C)[C@@H]12`: “Non-Toxic”.
In the case of `CC1(C)CC[C@]2(C(=O)NCCNC(=O)c3ccc(O)cc3)CC[C@]3(C)C(=CC[C@@H]4[C@@]5(C)CC[C@H](O)C(C)(C)[C@@H]5CC[C@]43C)[C@@H]2C1`, the Activity entry was “Non-Toxic”.
The same measure for `C[C@H]1[C@H](C)CC[C@]2(C(=O)NCCNC(=O)c3ccc(O)cc3O)CC[C@]3(C)C(=CC[C@@H]4[C@@]5(C)CC[C@H](O)C(C)(C)[C@@H]5CC[C@]43C)[C@H]12`: “Toxic”; for `CC1(C)CC[C@]2(C(=O)NCCNC(=O)c3cc(O)c(O)c(O)c3)CC[C@]3(C)C(=CC[C@@H]4[C@@]5(C)CC[C@H](O)C(C)(C)[C@@H]5CC[C@]43C)[C@@H]2C1`: “Toxic”.
